Experimental data taken from ChEMBL document CHEMBL4308843, “Identification of ABX-1431, a Selective Inhibitor of Monoacylglycerol Lipase and Clinical Candidate for Treatment of Neurological Disorders” (J Med Chem, 2018).
Active and inactive are the calls of the source. No cut-off for these calls is given here.

Assays:
[1] = Oral bioavailability in Beagle dog at 1 mg/kg by LC-MS analysis; assay type: ADME, organism-based, Canis lupus familiaris; settings: in vivo
Summary of the method: (§1)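 Male beagle dogs (n = 3 per route), 10–12 months old, were dosed at 1 mg/kg iv or po in PEG400/ethanol/PBS (7/2/1), fasted overnight to 2 h post-dose. Peripheral venous blood was sampled to 24 h into K2EDTA and plasma frozen at −80 °C. Plasma was quantified by HPLC-MS/MS, with noncompartmental analysis.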

Rattus norvegicus [2] = experiment: Effect on spontaneous locomotor activity in Sprague-Dawley rat assessed as locomotor counts at 10 mg/kg, po monitored over 10 mins period; assay type: ADME, organism-based; settings: in vivo
Summary of the method: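 Male Sprague Dawley rats (175–200 g) received vehicle (0.5% methylcellulose) or 10 mg/kg orally. Four hours later, spontaneous locomotor frequency was recorded for 10 min in a vibration-sensing Laboras cage system; n = 10 per group.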

Cytochrome P450 2C19 = Cytochrome P450 2C19 (Homo sapiens, UniProt P33261); experiment: Inhibition of recombinant human CYP2C19; assay type: ADME
Cytochrome P450 2C19, sequence (P33261 whole entry): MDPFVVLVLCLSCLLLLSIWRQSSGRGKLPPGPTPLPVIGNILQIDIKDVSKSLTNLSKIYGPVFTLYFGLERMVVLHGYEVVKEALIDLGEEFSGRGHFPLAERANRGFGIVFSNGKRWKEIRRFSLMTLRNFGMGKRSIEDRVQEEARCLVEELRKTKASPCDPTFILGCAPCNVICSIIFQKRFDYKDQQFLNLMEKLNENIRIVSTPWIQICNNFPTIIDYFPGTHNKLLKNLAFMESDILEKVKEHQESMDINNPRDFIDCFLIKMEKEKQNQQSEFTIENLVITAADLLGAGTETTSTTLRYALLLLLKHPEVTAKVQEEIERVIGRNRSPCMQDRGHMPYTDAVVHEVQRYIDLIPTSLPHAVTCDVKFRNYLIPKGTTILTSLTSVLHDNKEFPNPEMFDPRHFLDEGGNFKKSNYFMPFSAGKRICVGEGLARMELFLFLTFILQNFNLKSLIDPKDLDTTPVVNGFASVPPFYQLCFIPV

[3] = Tmax in Beagle dog at 1 mg/kg, iv or 1 mg/kg, po by LC-MS analysis; assay type: ADME, organism-based, Canis lupus familiaris; settings: in vivo; summary of the method: as §1
[4] = molecular target: T1, Monoacylglycerol lipase ABHD6 (Rattus norvegicus) (UniProt Q5XI64); experiment: Inhibition of ABHD6 in rat brain membrane homogenates at 0.001 to 10 uM preincubated for 30 mins followed by FP-Rh addition after 30 mins by gel-based ABPP assay; assay type: cell membranes
T1 sequence (whole entry): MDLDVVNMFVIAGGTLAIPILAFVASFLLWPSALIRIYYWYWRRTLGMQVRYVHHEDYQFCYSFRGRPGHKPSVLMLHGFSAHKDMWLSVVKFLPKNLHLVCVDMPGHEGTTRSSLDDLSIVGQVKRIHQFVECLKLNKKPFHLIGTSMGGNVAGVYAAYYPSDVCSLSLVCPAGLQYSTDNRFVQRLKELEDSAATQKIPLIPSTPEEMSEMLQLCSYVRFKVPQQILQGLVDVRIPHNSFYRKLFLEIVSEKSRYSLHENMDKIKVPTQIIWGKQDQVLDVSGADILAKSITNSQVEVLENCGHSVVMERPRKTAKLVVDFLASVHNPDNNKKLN

Cytochrome P450 3A5 = Cytochrome P450 3A5 (Homo sapiens, UniProt P20815); experiment: Inhibition of recombinant human CYP3A5; assay type: ADME
Cytochrome P450 3A5, sequence (P20815 whole entry): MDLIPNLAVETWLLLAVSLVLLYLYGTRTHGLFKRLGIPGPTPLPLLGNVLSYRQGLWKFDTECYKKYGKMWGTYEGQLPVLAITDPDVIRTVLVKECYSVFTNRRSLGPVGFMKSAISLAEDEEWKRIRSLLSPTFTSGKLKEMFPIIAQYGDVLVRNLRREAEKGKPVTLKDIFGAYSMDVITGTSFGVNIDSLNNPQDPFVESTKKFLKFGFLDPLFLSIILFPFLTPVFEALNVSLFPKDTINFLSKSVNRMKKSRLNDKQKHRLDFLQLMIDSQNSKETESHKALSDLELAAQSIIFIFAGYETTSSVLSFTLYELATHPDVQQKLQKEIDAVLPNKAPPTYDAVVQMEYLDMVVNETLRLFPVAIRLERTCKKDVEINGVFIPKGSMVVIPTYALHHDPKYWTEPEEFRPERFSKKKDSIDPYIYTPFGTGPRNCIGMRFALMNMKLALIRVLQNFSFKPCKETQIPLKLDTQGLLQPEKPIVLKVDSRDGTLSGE

[5] = Cmax in Beagle dog at 1 mg/kg, po by LC-MS analysis; settings: in vivo
Rattus norvegicus [6] = experiment: Antinociceptive activity in po dosed Sprague-Dawley rat brain assessed as inhibition of CES1c activity measured after 4 hrs post dose in presence of FP-Rh probe by gel-based ABPP assay; assay type: functional
Summary of the method: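 Male Sprague Dawley rats, 6–12 weeks old, given single oral doses (0.03–10 mg/kg) in 0.5% methylcellulose at 5 mL/kg. Brains were taken 4 h post-dose and forebrain sections excised from one hemisphere. Brain proteome was labeled with FP-Rh (1 µM, 30 min) and analyzed by SDS-PAGE with in-gel fluorescence. Band intensity was normalized to vehicle.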

[7] = molecular target: T2, Monoacylglycerol lipase ABHD6 (Mus musculus) (UniProt Q8R2Y0); experiment: Inhibition of ABHD6 in mouse brain membrane homogenates at 0.001 to 10 uM preincubated for 30 mins followed by FP-Rh addition after 30 mins by gel-based ABPP assay; assay type: cell membranes
T2 sequence (whole entry): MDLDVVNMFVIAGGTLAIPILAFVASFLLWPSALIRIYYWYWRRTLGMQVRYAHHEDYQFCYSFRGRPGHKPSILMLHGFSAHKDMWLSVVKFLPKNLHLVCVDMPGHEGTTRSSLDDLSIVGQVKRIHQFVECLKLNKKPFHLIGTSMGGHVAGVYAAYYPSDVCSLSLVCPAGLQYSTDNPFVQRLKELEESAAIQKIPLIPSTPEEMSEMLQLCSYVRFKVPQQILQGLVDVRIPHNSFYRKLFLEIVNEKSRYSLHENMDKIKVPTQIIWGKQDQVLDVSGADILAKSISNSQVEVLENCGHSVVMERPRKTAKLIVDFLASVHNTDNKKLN

[8] = molecular target: T3, Monoglyceride lipase (Rattus norvegicus) (UniProt Q8R431); experiment: Inhibition of MGLL in rat brain membrane homogenates at 0.001 to 10 uM preincubated for 30 mins followed by FP-Rh addition after 30 mins by gel-based ABPP assay; assay type: cell membranes
T3 sequence (whole entry): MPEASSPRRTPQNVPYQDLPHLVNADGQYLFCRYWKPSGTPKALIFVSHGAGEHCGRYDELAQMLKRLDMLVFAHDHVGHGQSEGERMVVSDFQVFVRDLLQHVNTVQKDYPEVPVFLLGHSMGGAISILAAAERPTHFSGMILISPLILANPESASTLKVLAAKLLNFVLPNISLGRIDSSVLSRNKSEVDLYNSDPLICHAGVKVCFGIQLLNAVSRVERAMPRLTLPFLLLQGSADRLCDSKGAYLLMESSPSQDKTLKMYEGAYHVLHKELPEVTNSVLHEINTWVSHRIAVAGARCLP
Summary of the method: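 Brain protein homogenates (1 mg/mL) treated with compound 0.001–10 µM or DMSO, 30 min at 37°C, then 1 µM FP-Rh (MGLL) or HT-01 (ABHD6), 30 min at 25°C.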

[9] = Inhibition of BCRP (unknown origin) at 10 uM; assay type: ADME; settings: human
[10] = Tmax in Sprague-Dawley rat at 1 mg/kg, iv or 5 mg/kg, po by LC-MS analysis; assay type: ADME, organism-based; settings: in vivo
Summary of the method: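 Rats (n = 3 per route) were dosed at 1 mg/kg iv (70% PEG400 in HPBCD/saline) or 5 mg/kg po (70% PEG400 in 0.5% CMC/saline), fasted overnight to 4 h post-dose. Jugular-catheter blood (~100 µL) was sampled to 24 h into 400 µL acetonitrile to stop esterases. Samples were quantified by HPLC-MS/MS, with noncompartmental analysis.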

[11] = Clearance in Beagle dog at 1 mg/kg, iv or 1 mg/kg, po by LC-MS analysis; assay type: ADME, organism-based, Canis lupus familiaris; settings: in vivo; summary of the method: as §1

O=C(OC(C(F)(F)F)C(F)(F)F)N1CCN(Cc2ccc(C(F)(F)F)cc2N2CCCC2)CC1 [ELCUBRAGISTAT]
bioavailability [1]: 57%
Activity (Rattus norvegicus [2]): Non-Toxic
IC50 (Cytochrome P450 2C19): > 50 µM
Tmax [3]: 1 h
inhibition [4]: Active
IC50 (Cytochrome P450 3A5): > 50 µM
Cmax [5]: 777 nM
ED50 (Rattus norvegicus [6]): 1.2 mg/kg
inhibition [7]: Active
inhibition [8]: Active
inhibition (INH) [9]: Not Active
Tmax [10]: 8 h
clearance [11]: 6.3 mL/min/kg
